Reference: paper PMC4184708 (Pharmacology Research & Perspectives, 2014)
One block for each compound: values may come before it.

Key:
[1] = Pharmacokinetics of acetaminophen; assay type: in vivo, male Sprague–Dawley rats; conditions: rats
[2] = Acetaminophen deconvolution profiles and rate of gastric emptying; assay type: in vivo, male Sprague–Dawley rats; conditions: rats, deconvolution profile, after 30 min
[3] = Pharmacokinetics of vigabatrin after iv or oral administration to rats; assay type: in vivo, male Sprague–Dawley rats
Caco-2 cells = assay: Apical vigabatrin uptake in Caco-2 cells; assay type: in vitro ADME, human
In short: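 Caco-2 cells (passages 10–18) were seeded at 8.9·10^4 cells cm−2 in 24-well plates and used 6 days post seeding. Low fat infant formula: 150 mg mL−1 was incubated 15 min at 37°C, centrifuged 15 min at 18000g and 4°C, and the supernatant was re-spun to remove lipids. Uptake rate is in nmol min−1 cm−2; n = 3–4.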

Absorption rate constant = assay type: in vivo, male Sprague–Dawley rats; conditions: rats
Caco-2 cell monolayers = assay: Transepithelial apical to basolateral; assay type: in vitro ADME, human; conditions: Caco-2 monolayers, NaCl-reduced HBSS versus HBSS
In short: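 Caco-2 cells (passages 10–18) were seeded at 8.9·10^4 cells cm−2 on 1.12 cm2 polycarbonate inserts (0.4 μm) and run 20 days post seeding, with TEER monitored. 1.0 mmol/L test compound was applied apically, alone or with amino acid or dipeptide inhibitors (35.0–152.5 mmol/L) in NaCl-reduced HBSS (mannitol to 270–310 mOsmol L−1), or with low fat infant formula 150 mg mL−1 in water. Controls were in HBSS and NaCl-reduced HBSS.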

[4] = Paracellular flux: A–B transport of [14C]-mannitol across Caco-2 cell monolayers; assay type: in vitro ADME; conditions: human
[5] = oral coadministration with 120 mg kg^−1 acetaminophen
[6] = rats, vigabatrin 1.0 mg kg^−1 PO, formulation 1, dietary component none
[7] = rats, vigabatrin 1.0 mg kg^−1 PO, formulation 5, with Sar 200 mg kg^−1
[8] = rats, vigabatrin 1.0 mg kg^−1 PO, formulation 6, with BCH 200 mg kg^−1
[9] = rats, vigabatrin 10 mg kg^−1 PO, formulation 7, dietary component none
[10] = rats, vigabatrin 10 mg kg^−1 PO, formulation 10, with Sar 200 mg kg^−1

Compound: CC(=O)Nc1ccc(O)cc1 [acetaminophen]
AUC(0-inf) ([1]; male, Sprague-Dawley, rat, plasma, iv, 120 mg/kg, AUC0–∞, acetaminophen 120 mg kg^−1 iv, formulation 00, dietary component none): 155000 ± 4000 ng·h/mL
k el ([1]; male, Sprague-Dawley, rat, plasma, iv, 120 mg/kg, ke, acetaminophen 120 mg kg^−1 iv, formulation 00, dietary component none): 0.000306 s⁻¹
Fabs ([1]; acetaminophen 120 mg kg^−1 iv, formulation 00, dietary component none): 100 ± 3%
cumulative fraction of acetaminophen absorbed [2]: about 90%

Compound: CNCC(=O)O [Sar, sarcosine]
effect on Cmax of acetaminophen [1, 5]: did not alter
effect on tmax of acetaminophen [1, 5]: did not alter
effect on tmax of vigabatrin ([3]; rats, oral coadministration with 1.0 and 10.0 mg kg^−1 vigabatrin): significant prolonging effect
effect on Cmax of vigabatrin ([3]; rats, oral coadministration with vigabatrin): significantly decreased

Compound: C=CC(N)CCC(=O)O (stereo not drawn) [vigabatrin]
apical vigabatrin uptake rate (Caco-2 cells; apical pH 6.0, control): 1.01 ± 0.11 nmol min^−1 cm^−2
apical vigabatrin uptake rate (Caco-2 cells; apical pH 6.0, in the presence of Gly-Gly): 0.48 ± 0.07 nmol min^−1 cm^−2
apical vigabatrin uptake rate (Caco-2 cells; apical pH 6.0, in the presence of low fat infant formula): 0.53 ± 0.09 nmol min^−1 cm^−2
apical vigabatrin uptake rate (Caco-2 cells; apical pH 7.4, control): 0.31 ± 0.04 nmol min^−1 cm^−2
apical vigabatrin uptake rate (Caco-2 cells; apical pH 7.4, in the presence of Gly-Gly): 0.25 ± 0.03 nmol min^−1 cm^−2
apical vigabatrin uptake rate (Caco-2 cells; apical pH 7.4, in the presence of low fat infant formula): 0.28 ± 0.06 nmol min^−1 cm^−2
clearance ([3]; male, Sprague-Dawley, rat, plasma, iv, 1 mg/kg): 7.1 mL/min/kg
AUC(0-inf) ([3]; male, Sprague-Dawley, rat, plasma, po, 10 mg/kg, AUC0–∞, rats, vigabatrin 10 mg kg^−1 PO, formulation 7, dietary component none): 17800 ± 808 ng·h/mL
Cmax ([3]; male, Sprague-Dawley, rat, plasma, po, 10 mg/kg, Cmax, rats, vigabatrin 10 mg kg^−1 PO, formulation 7, dietary component none): 13600 ± 953 ng/mL
k el ([3]; male, Sprague-Dawley, rat, plasma, po, 10 mg/kg, ke, rats, vigabatrin 10 mg kg^−1 PO, formulation 7, dietary component none): 0.000194 s⁻¹
Tmax ([3]; male, Sprague-Dawley, rat, plasma, po, 10 mg/kg, tmax, median [Q1, Q3], rats, vigabatrin 10 mg kg^−1 PO, formulation 7, dietary component none): 19.8 min
time of maximal plasma concentration (Cmax) after oral administration ([3]; rats, oral administration of 1.0 or 10.0 mg kg^−1 vigabatrin): 0.25 to 0.33 h
CL [3, 6]: 9.68 ± 0.5 mL/min/kg
Fabs [3, 6]: 72 ± 4%
CL [3, 7]: 9.53 ± 0.383 mL/min/kg
Fabs [3, 7]: 73 ± 3%
CL [3, 8]: 9.13 ± 0.333 mL/min/kg
Fabs [3, 8]: 76 ± 3%
Fabs ([3]; rats, vigabatrin 1.0 mg kg^−1 iv, formulation 0, dietary component none): 100%
CL [3, 9]: 9.45 ± 0.4 mL/min/kg
Fabs [3, 9]: 74 ± 3%
CL [3, 10]: 10.6 ± 0.533 mL/min/kg
Fabs [3, 10]: 66 ± 3%
ka (Absorption rate constant; vigabatrin 1 mg kg^−1, DC fitted to eq. 9, with Low fat milk): 5.2 ± 0.3
ka (Absorption rate constant; vigabatrin 1 mg kg^−1, DC fitted to eq. 9, with Milk): 5.3 ± 0.9
ka (Absorption rate constant; vigabatrin 1 mg kg^−1, DC fitted to eq. 9, with Sar): 2.9 ± 0.2
ka (Absorption rate constant; vigabatrin 1 mg kg^−1, PC fitted to eq. 10, with Low fat milk): 2.6 ± 0.1
ka (Absorption rate constant; vigabatrin 1 mg kg^−1, PC fitted to eq. 10, with Milk): 2.8 ± 0.3
ka (Absorption rate constant; vigabatrin 1 mg kg^−1, PC fitted to eq. 10, with Sar): 1.6 ± 0.1
ka (Absorption rate constant; vigabatrin 1 mg kg^−1, deconvolution curve (DC) fitted to eq. 9, Control): 7.9 ± 1.9
ka (Absorption rate constant; vigabatrin 10 mg kg^−1, DC fitted to eq. 9, with Low fat milk): 5.0 ± 0.3
ka (Absorption rate constant; vigabatrin 10 mg kg^−1, DC fitted to eq. 9, with Milk): 4.1 ± 0.5
ka (Absorption rate constant; vigabatrin 10 mg kg^−1, DC fitted to eq. 9, with Sar): 3.2 ± 0.2
ka (Absorption rate constant; vigabatrin 10 mg kg^−1, PC fitted to eq. 10, with Low fat milk): 2.6 ± 0.1
ka (Absorption rate constant; vigabatrin 10 mg kg^−1, PC fitted to eq. 10, with Milk): 2.6 ± 0.3
ka (Absorption rate constant; vigabatrin 10 mg kg^−1, PC fitted to eq. 10, with Sar): 1.7 ± 0.1
ka (Absorption rate constant; vigabatrin 10 mg kg^−1, deconvolution curve (DC) fitted to eq. 9, Control): 8.1 ± 2.3
transport of vigabatrin in the apical to basolateral direction (Caco-2 cell monolayers): unaffected

Results, then the compound that gave them:

Papp [4]: 0.16 ×10⁻⁶ cm/s
Compound: OC[C@@H](O)[C@@H](O)[C@H](O)[C@H](O)CO [mannitol, D-[1-^14C]-mannitol]

effect on the pharmacokinetic parameters of vigabatrin absorption ([3]; rats, oral administration of 1.0 mg kg^−1 vigabatrin): did not significantly alter
Compound: NC1(C(=O)O)CC2CCC1C2 (stereo not drawn) [BCH, 2-amino-2-norbornanecarboxylic acid]
